No end group written: not given here.
T1: MORC3 CW domain (residues 407-455), crystallised (human, UniProt Q14149 407-455)
T1 chain (looked up): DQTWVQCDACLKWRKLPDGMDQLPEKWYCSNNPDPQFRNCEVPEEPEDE


Legend:
[1] = target: MORC3 CW domain (wild type, GST tag cleaved) (human); experiment: other fluorescence titration
chromatin in HeLa cells = experiment: Chromatin association assay; assay type: cell-based; conditions: 48 h post transfection, fractionation and immunoblot
Outline: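 HeLa cells (DMEM, 10% FBS, pen/strep) are transfected with full-length human N-terminal 3xFLAG-MORC3, WT or CW mutants, and trypsinized at 48 h. The washed chromatin pellet is nuclease-solubilized. Fractions (1–5 µg) are immunoblotted for FLAG, β-tubulin and H3.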

[2] = test system: nuclear bodies (NBs) in HeLa cells; experiment: Confocal immunofluorescence of FLAG-tagged MORC3; assay type: cell-based; conditions: 48 h post transfection, anti-FLAG
Outline: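 HeLa in DMEM/10% FBS/penicillin-streptomycin grown on chamber slides, transiently transfected (TurboFect) with WT or CW-mutant 3xFLAG-MORC3 (C416S, C416A, W419A). At 48 h: cold methanol fixation (−20°C, 10 min), 1% BSA block 30 min, anti-FLAG 1:200 for 1 h at 25°C, then Alexa Fluor 647 secondary 1:1000 for 1 h. DAPI mount; confocal imaging with 100X objective.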

[3] = target: T1, MORC3 CW domain (residues 407-455), …; experiment: crystal structure
MORC3-CW E453A (human) = experiment: ITC

Molecule | Kd [1] [nM] | association with chromatin (chromatin in HeLa cells) | nuclear localization [2] | other results
WT FLAG-MORC3: FLAG-tagged full length wild-type MORC3 (protein, UniProt Q14149 1-939, looked up, full-length FLAG tag) MAAQPPRGIRLSALCPKFLHTNSTSHTWPFSAVAELIDNAYDPDVNAKQIWIDKTVINDHICLTFTDNGNGMTSDKLHKMLSFGFSDKVTMNGHVPVGLYGNGFKSGSMRLGKDAIVFTKNGESMSVGLLSQTYLEVIKAEHVVVPIVAFNKHRQMINLAESKASLAAILEHSLFSTEQKLLAELDAIIGKKGTRIIIWNLRSYKNATEFDFEKDKYDIRIPEDLDEITGKKGYKKQERMDQIAPESDYSLRAYCSILYLKPRMQIILRGQKVKTQLVSKSLAYIERDVYRPKFLSKTVRITFGFNCRNKDHYGIMMYHRNRLIKAYEKVGCQLRANNMGVGVVGIIECNFLKPTHNKQDFDYTNEYRLTITALGEKLNDYWNEMKVKKNTEYPLNLPVEDIQKRPDQTWVQCDACLKWRKLPDGMDQLPEKWYCSNNPDPQFRNCEVPEEPEDEDLVHPTYEKTYKKTNKEKFRIRQPEMIPRINAELLFRPTALSTPSFSSPKESVPRRHLSEGTNSYATRLLNNHQVPPQSEPESNSLKRRLSTRSSILNAKNRRLSSQFENSVYKGDDDDEDVIILEENSTPKPAVDHDIDMKSEQSHVEQGGVQVEFVGDSEPCGQTGSTSTSSSRCDQGNTAATQTEVPSLVVKKEETVEDEIDVRNDAVILPSCVEAEAKIHETQETTDKSADDAGCQLQELRNQLLLVTEEKENYKRQCHMFTDQIKVLQQRILEMNDKYVKKETCHQSTETDAVFLLESINGKSESPDHMVSQYQQALEEIERLKKQCSALQHVKAECSQCSNNESKSEMDEMAVQLDDVFRQLDKCSIERDQYKSEVELLEMEKSQIRSQCEELKTEVEQLKSTNQQTATDVSTSSNIEESVNHMDGESLKLRSLRVNVGQLLAMIVPDLDLQQVNYDVDVVDEILGQVVEQMSEISST |  | purifies in the chromatin and soluble fractions | localized to NBs | 
C416A: FLAG-tagged MORC3 mutant in CW domain that disrupts the CW structure (protein, UniProt Q14149 1-939, looked up, variant C416A, full-length FLAG tag) MAAQPPRGIRLSALCPKFLHTNSTSHTWPFSAVAELIDNAYDPDVNAKQIWIDKTVINDHICLTFTDNGNGMTSDKLHKMLSFGFSDKVTMNGHVPVGLYGNGFKSGSMRLGKDAIVFTKNGESMSVGLLSQTYLEVIKAEHVVVPIVAFNKHRQMINLAESKASLAAILEHSLFSTEQKLLAELDAIIGKKGTRIIIWNLRSYKNATEFDFEKDKYDIRIPEDLDEITGKKGYKKQERMDQIAPESDYSLRAYCSILYLKPRMQIILRGQKVKTQLVSKSLAYIERDVYRPKFLSKTVRITFGFNCRNKDHYGIMMYHRNRLIKAYEKVGCQLRANNMGVGVVGIIECNFLKPTHNKQDFDYTNEYRLTITALGEKLNDYWNEMKVKKNTEYPLNLPVEDIQKRPDQTWVQCDAALKWRKLPDGMDQLPEKWYCSNNPDPQFRNCEVPEEPEDEDLVHPTYEKTYKKTNKEKFRIRQPEMIPRINAELLFRPTALSTPSFSSPKESVPRRHLSEGTNSYATRLLNNHQVPPQSEPESNSLKRRLSTRSSILNAKNRRLSSQFENSVYKGDDDDEDVIILEENSTPKPAVDHDIDMKSEQSHVEQGGVQVEFVGDSEPCGQTGSTSTSSSRCDQGNTAATQTEVPSLVVKKEETVEDEIDVRNDAVILPSCVEAEAKIHETQETTDKSADDAGCQLQELRNQLLLVTEEKENYKRQCHMFTDQIKVLQQRILEMNDKYVKKETCHQSTETDAVFLLESINGKSESPDHMVSQYQQALEEIERLKKQCSALQHVKAECSQCSNNESKSEMDEMAVQLDDVFRQLDKCSIERDQYKSEVELLEMEKSQIRSQCEELKTEVEQLKSTNQQTATDVSTSSNIEESVNHMDGESLKLRSLRVNVGQLLAMIVPDLDLQQVNYDVDVVDEILGQVVEQMSEISST |  | did not associate with chromatin and were found only in the soluble fractions | diffused throughout the nucleus | 
C416S: FLAG-tagged MORC3 mutant in CW domain that disrupts the CW structure (protein, UniProt Q14149 1-939, looked up, variant C416S, full-length FLAG tag) MAAQPPRGIRLSALCPKFLHTNSTSHTWPFSAVAELIDNAYDPDVNAKQIWIDKTVINDHICLTFTDNGNGMTSDKLHKMLSFGFSDKVTMNGHVPVGLYGNGFKSGSMRLGKDAIVFTKNGESMSVGLLSQTYLEVIKAEHVVVPIVAFNKHRQMINLAESKASLAAILEHSLFSTEQKLLAELDAIIGKKGTRIIIWNLRSYKNATEFDFEKDKYDIRIPEDLDEITGKKGYKKQERMDQIAPESDYSLRAYCSILYLKPRMQIILRGQKVKTQLVSKSLAYIERDVYRPKFLSKTVRITFGFNCRNKDHYGIMMYHRNRLIKAYEKVGCQLRANNMGVGVVGIIECNFLKPTHNKQDFDYTNEYRLTITALGEKLNDYWNEMKVKKNTEYPLNLPVEDIQKRPDQTWVQCDASLKWRKLPDGMDQLPEKWYCSNNPDPQFRNCEVPEEPEDEDLVHPTYEKTYKKTNKEKFRIRQPEMIPRINAELLFRPTALSTPSFSSPKESVPRRHLSEGTNSYATRLLNNHQVPPQSEPESNSLKRRLSTRSSILNAKNRRLSSQFENSVYKGDDDDEDVIILEENSTPKPAVDHDIDMKSEQSHVEQGGVQVEFVGDSEPCGQTGSTSTSSSRCDQGNTAATQTEVPSLVVKKEETVEDEIDVRNDAVILPSCVEAEAKIHETQETTDKSADDAGCQLQELRNQLLLVTEEKENYKRQCHMFTDQIKVLQQRILEMNDKYVKKETCHQSTETDAVFLLESINGKSESPDHMVSQYQQALEEIERLKKQCSALQHVKAECSQCSNNESKSEMDEMAVQLDDVFRQLDKCSIERDQYKSEVELLEMEKSQIRSQCEELKTEVEQLKSTNQQTATDVSTSSNIEESVNHMDGESLKLRSLRVNVGQLLAMIVPDLDLQQVNYDVDVVDEILGQVVEQMSEISST |  | did not associate with chromatin and were found only in the soluble fractions |  | 
W419A: FLAG-tagged MORC3 mutant that abrogates binding to the histone H3 tail (protein, UniProt Q14149 1-939, looked up, variant W419A, full-length FLAG tag) MAAQPPRGIRLSALCPKFLHTNSTSHTWPFSAVAELIDNAYDPDVNAKQIWIDKTVINDHICLTFTDNGNGMTSDKLHKMLSFGFSDKVTMNGHVPVGLYGNGFKSGSMRLGKDAIVFTKNGESMSVGLLSQTYLEVIKAEHVVVPIVAFNKHRQMINLAESKASLAAILEHSLFSTEQKLLAELDAIIGKKGTRIIIWNLRSYKNATEFDFEKDKYDIRIPEDLDEITGKKGYKKQERMDQIAPESDYSLRAYCSILYLKPRMQIILRGQKVKTQLVSKSLAYIERDVYRPKFLSKTVRITFGFNCRNKDHYGIMMYHRNRLIKAYEKVGCQLRANNMGVGVVGIIECNFLKPTHNKQDFDYTNEYRLTITALGEKLNDYWNEMKVKKNTEYPLNLPVEDIQKRPDQTWVQCDACLKARKLPDGMDQLPEKWYCSNNPDPQFRNCEVPEEPEDEDLVHPTYEKTYKKTNKEKFRIRQPEMIPRINAELLFRPTALSTPSFSSPKESVPRRHLSEGTNSYATRLLNNHQVPPQSEPESNSLKRRLSTRSSILNAKNRRLSSQFENSVYKGDDDDEDVIILEENSTPKPAVDHDIDMKSEQSHVEQGGVQVEFVGDSEPCGQTGSTSTSSSRCDQGNTAATQTEVPSLVVKKEETVEDEIDVRNDAVILPSCVEAEAKIHETQETTDKSADDAGCQLQELRNQLLLVTEEKENYKRQCHMFTDQIKVLQQRILEMNDKYVKKETCHQSTETDAVFLLESINGKSESPDHMVSQYQQALEEIERLKKQCSALQHVKAECSQCSNNESKSEMDEMAVQLDDVFRQLDKCSIERDQYKSEVELLEMEKSQIRSQCEELKTEVEQLKSTNQQTATDVSTSSNIEESVNHMDGESLKLRSLRVNVGQLLAMIVPDLDLQQVNYDVDVVDEILGQVVEQMSEISST |  | did not associate with chromatin and were found only in the soluble fractions | diffused throughout the nucleus | 
ARTK(Me3)QTARKSTG (peptide, UniProt P68431 2-13, looked up) [histone H3K4me3 peptide (residues 1-12 of H3)] |  |  |  | binding result [3]: binds
MORC3 His-ATPase domain (aa 1-392) (domain or fragment) MAAQPPRGIRLSALCPKFLHTNSTSHTWPFSAVAELIDNAYDPDVNAKQIWIDKTVINDHICLTFTDNGNGMTSDKLHKMLSFGFSDKVTMNGHVPVGLYGNGFKSGSMRLGKDAIVFTKNGESMSVGLLSQTYLEVIKAEHVVVPIVAFNKHRQMINLAESKASLAAILEHSLFSTEQKLLAELDAIIGKKGTRIIIWNLRSYKNATEFDFEKDKYDIRIPEDLDEITGKKGYKKQERMDQIAPESDYSLRAYCSILYLKPRMQIILRGQKVKTQLVSKSLAYIERDVYRPKFLSKTVRITFGFNCRNKDHYGIMMYHRNRLIKAYEKVGCQLRANNMGVGVVGIIECNFLKPTHNKQDFDYTNEYRLTITALGEKLNDYWNEMKVKKNTE |  |  |  | Kd (MORC3-CW E453A (human)): 9000 nM; stoichiometry N (MORC3-CW E453A (human)): 1

Now from value to molecule, other results behind:

Kd [1] [nM] | Molecule | association with chromatin (chromatin in HeLa cells) | nuclear localization [2] | other results
640 | histone H3K4me3 peptide (residues 1-12 of H3) (from UniProt P68431 2-13) |  |  | 
670 | histone H3K4me2 peptide |  |  | 
740 | histone H3K4me1 peptide |  |  | 
